Data published in article PMC4449380 (Advances in Therapy, 2015).
Read-outs that look alike come from different tables or passages of the source.

Legend:
CYP2A6 = conditions: in vitro; ref Taisho Pharmaceutical Co., Ltd., data on file; cited from earlier work
CYP1A2 = conditions: in vitro; ref Taisho Pharmaceutical Co., Ltd., data on file; cited from earlier work
[1] = cited from earlier work
CYP2B6 = conditions: in vitro; ref Taisho Pharmaceutical Co., Ltd., data on file; cited from earlier work
[2] = system: breast cancer resistance protein; conditions: in vitro; ref Taisho Pharmaceutical Co., Ltd., data on file; cited from earlier work
P-glycoprotein = conditions: in vitro; ref Taisho Pharmaceutical Co., Ltd., data on file; cited from earlier work
CYP2C8 = conditions: in vitro; ref Taisho Pharmaceutical Co., Ltd., data on file; cited from earlier work
[3] = 24-h cumulative urinary glucose excretion; type: in vivo, healthy Japanese males; conditions: luseogliflozin in combination with an OAD
Outline: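 Healthy males, 12 per study. Pooled urine was collected for 24 h pre-dose and 0–24 h post-dose, and urine glucose was measured. Glimepiride arm: randomized three-way crossover of single doses (luseogliflozin 5 mg, glimepiride 1 mg, or both) before breakfast, with ≥7-day washout. Metformin arm: same design with 250 mg under fasting. Voglibose arm: add-on design, urine collected Days 1, 7 and 8.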

CYP2E1 = conditions: in vitro; ref Taisho Pharmaceutical Co., Ltd., data on file; cited from earlier work
[4] = ref Taisho Pharmaceutical Co., Ltd., data on file; cited from earlier work
Safety assessments = type: in vivo, healthy Japanese males
Outline: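 Safety was monitored across six single-site studies of 12 healthy males aged 20–39 years, hospitalized during dosing. Adverse events were recorded by nature and frequency, including changes in laboratory values, vital signs and 12-lead ECG. Investigators judged hypoglycemia from symptoms or blood glucose.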

OAT3 = conditions: in vitro; ref Taisho Pharmaceutical Co., Ltd., data on file; cited from earlier work
[5] = system: organic cation transporter 2; conditions: in vitro; ref Taisho Pharmaceutical Co., Ltd., data on file; cited from earlier work
OAT1 = conditions: in vitro; ref Taisho Pharmaceutical Co., Ltd., data on file; cited from earlier work
CYP2D6 = conditions: in vitro; ref Taisho Pharmaceutical Co., Ltd., data on file; cited from earlier work
CYP3A4 = conditions: in vitro; ref Taisho Pharmaceutical Co., Ltd., data on file; cited from earlier work
[6] = type: in vivo, healthy Japanese males; conditions: co-administered with miglitol
Outline: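 Randomized open-label crossover in 12 males using six sequences with ≥7-day washout. Single oral doses of luseogliflozin 5 mg, miglitol 50 mg, or both were given before breakfast while hospitalized. Venous blood was drawn pre-dose and 0.25–24 h post-dose. Plasma luseogliflozin was measured by LC–MS/MS (0.05–100 ng/mL). Cmax was derived non-compartmentally. GMR with 90% CI, combination vs alone, used ANOVA with treatment, sequence and timing fixed and subject random.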

OATP1B1 = conditions: in vitro; ref Taisho Pharmaceutical Co., Ltd., data on file; cited from earlier work
[7] = type: in vivo, healthy Japanese males
Outline: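 Open-label add-on study in 12 males: luseogliflozin 5 mg Day 1, pioglitazone 30 mg Days 2–7, both Day 8, dosed before breakfast. Blood was drawn pre-dose and 0.25–24 h on Days 1, 7 and 8. LC–MS/MS measured luseogliflozin (0.05–100 ng/mL) and pioglitazone with M-III/M-IV (10–2000 ng/mL). […] GMR with 90% CI was by ANOVA with treatment fixed and subject random.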

CYP2C9 = conditions: in vitro; ref Taisho Pharmaceutical Co., Ltd., data on file; cited from earlier work

Q: What does the source list for `CCOc1ccc(Cc2cc([C@@H]3S[C@H](CO)[C@@H](O)[C@H](O)[C@H]3O)c(OC)cc2C)cc1` [Luseogliflozin, (1S)-1,5-Anhydro-1-[5-(4-ethoxybenzyl)-2-methoxy-4-methylphenyl]-1-thio-D-glucitol]?
A: IC50 (CYP2A6): > 100 µM; IC50 (CYP1A2): > 100 µM; incidence of hypoglycemia ([1]; in combination with a sulfonylurea, over 52 weeks): 10.7%; hemoglobin A1c and fasting plasma glucose ([1]; in combination with other classes of OADs for 52 weeks): significantly reduced; rate of adverse drug reactions ([1]; in combination with other classes of OADs, 52 weeks): 12.4–25.4%; incidence of hypoglycemia ([1]; in combination with other classes of OADs): 0.9–3.4%; IC50 (CYP2B6): > 100 µM; IC50 [2]: > 100 µM; IC50 (P-glycoprotein): > 100 µM; IC50 (CYP2C8): > 100 µM; UGE compared with luseogliflozin alone [3]: slightly reduced; IC50 (CYP2E1): > 100 µM; enzymes involved in the metabolism [4]: cytochrome P450 (CYP) isoforms 3A4/5, 4A11, 4F2, and 4F3B, and UDP-glucuronosyltransferase 1A1; serious adverse events or adverse events requiring treatment discontinuation (Safety assessments; all six studies, luseogliflozin alone or with OADs): no serious adverse events; changes in laboratory tests, vital signs, or electrocardiography (Safety assessments; all studies): no clinically relevant changes; hypoglycemia (Safety assessments; any of the studies): no episodes of hypoglycemia; adverse events (Safety assessments; luseogliflozin administered alone or in combination with the other OADs): no adverse events; adverse events (Safety assessments; luseogliflozin in combination with glimepiride, mild in severity): One adverse event (white blood cell urine positive) occurred in one subject; adverse events (Safety assessments; luseogliflozin in combination with metformin (nausea; nausea and headache), mild in severity): three events occurred in two subjects; IC50 (OAT3): > 100 µM; IC50 [5]: > 100 µM; IC50 (OAT1): > 100 µM; IC50 (CYP2D6): > 100 µM; IC50 (CYP3A4): > 100 µM; change in C max of luseogliflozin [6]: about 15%; IC50 (OATP1B1): > 100 µM; change in C max of luseogliflozin ([7]; co-administered with pioglitazone): about 15%; IC50 (CYP2C9): > 100 µM

Q: With `CCc1ccc(CCOc2ccc(CC3SC(=O)NC3=O)cc2)nc1` (racemic) [Pioglitazone, (±)-5(-)[p(-)[2-(5-ethyl-2-pyridyl)ethoxy]benzyl]-2,4-thiazolidinedione, reference compound] as the compound, how does the “decrease in C max and AUC0–24h of pioglitazone” value ([7]; co-administration with luseogliflozin) read?
A: The value was “about 10%”.
